TNAP act mid DEA: activators of human TNAP at intermediate phosphate acceptor | P05186 | purified TNAP, CDP-star luminescence, 100 mM DEA, 30 min; hits give high values; scale: 0 levamisole-inhibited, 1 vehicle-only enzyme | activation factor at 20 µM | 64,000 tested, under 10 active;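 active means activation factor of at least 2 at 20 µM, relative to controls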
HePTP inh: human HePTP phosphatase inhibition. P35236. recombinant HePTP phosphatase activity, OD absorbance. inhibition, % at 20 µM. actives 0.64% (n = 110,000). AID 521; in the data active means inhibition above about 50%
Target sequence (P35236 whole entry, looked up): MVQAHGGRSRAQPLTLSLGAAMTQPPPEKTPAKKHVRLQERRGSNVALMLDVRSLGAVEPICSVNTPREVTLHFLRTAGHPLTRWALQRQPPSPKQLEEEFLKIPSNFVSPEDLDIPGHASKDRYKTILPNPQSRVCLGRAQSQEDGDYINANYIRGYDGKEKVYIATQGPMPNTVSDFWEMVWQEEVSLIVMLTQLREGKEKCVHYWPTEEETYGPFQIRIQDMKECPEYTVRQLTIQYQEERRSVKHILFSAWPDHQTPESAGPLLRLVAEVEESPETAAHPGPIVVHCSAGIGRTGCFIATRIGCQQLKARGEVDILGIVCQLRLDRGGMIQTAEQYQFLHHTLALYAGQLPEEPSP
AP ELISA ortho: orthogonal test for alternative complement pathway inhibitors; Human serum alternative complement pathway, LPS-coated ELISA, C3 deposition; tested in compound mixtures; inhibition, % at 5 µM; actives 0.08% (n = 62,000);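 active means inhibition above 30% in each of the two pooled mixtures holding the compound, so the lower value exceeds 30%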
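Assay system: human serum alternative complement pathway, C3 deposition on LPS-coated wells; Dosing: 5 µM per compound in ten-compound mixtures; Detection: Anti-C3 ELISA, OD 450 nm; Buffer or medium: Mg2+-EGTA GVB++ buffer containing human serum at 1:15 dilution; Timing: 1 h at 37 °C; Replication: two different pools per compound.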
A number is an active result; . = inactive; / = no result shown. A selection: hits, their analogues and other compounds. The true share with any hit is near 0.65%.

SMILES	TNAP act mid DEA	HePTP inh	AP ELISA ortho
O=C(CCc1ccccc1)NNC(=O)c1ccc(Cl)cc1Cl	/	.	/
O=[N+]([O-])c1cncc([N+](=O)[O-])c1Nc1ccc(Cl)cn1	/	87	/
O=C(CN1C(=O)NC2(CCCCCCC2)C1=O)N1CCOCC1	.	.	38.6
CCOc1ccc(N2C(=O)CC(NCc3ccc(S(N)(=O)=O)cc3)C2=O)cc1 (centres undefined)	/	.	/
CC1=C(C(=O)Nc2ccccc2)C2(CCCCC2)C(C#N)=C(SCC(=O)Nc2ccc(Br)cc2)N1	/	.	/
Cc1oc(-c2ccccc2F)nc1CS(=O)CC(=O)NCc1cccs1 (centres undefined)	.	.	40.4
CC1=C(C(=O)OCc2ccc(C)cc2)C(c2ccc(O)cc2)NC(=O)N1 (centres undefined)	/	.	/
O=C(O)CCCN1C(=O)/C(=C/c2cccc(Br)c2)SC1=S	/	.	/
CCn1nnnc1-c1ccc(OC)c(S(=O)(=O)Nc2ccc(Cl)cc2)c1	/	.	/
O=C(Nc1ccc(-c2nc3ccccc3[nH]2)cc1)c1ccc(Br)o1	/	.	/
COc1cc(OC)cc(C(=O)Nc2ccc(O)c(-c3nc4ccccc4o3)c2)c1	/	.	/
COc1ccc(-c2nnc(SCC(=O)Nc3ccc(C)cc3Br)o2)cc1	/	.	/
COC(=O)c1c(N=CN(C)C)c(C#N)c(C)n1-c1ccccc1	/	.	/
O=[N+]([O-])c1cccc(CN2CCN(S(=O)(=O)c3ccc(Cl)cc3)CC2)c1	/	102	/
CCCCCOC(=O)C1=C(C)NC(=S)NC1c1ccccc1 (centres undefined)	/	62.9	/
S=C1NC(=S)/C(=C\c2ccc(-c3ccc(Br)cc3)o2)S1	/	93	/
O=C1NN(c2ccccc2)C(=O)/C1=C/c1ccc(-c2ccc(F)cc2)o1	/	.	/
O=C1NN(c2ccc(F)cc2)C(=O)/C1=C\c1ccc(-c2cccc(C(=O)O)c2)o1	/	102.4	/
COc1ccc(NC(=O)c2ccc(OC3CSC3)cc2)cc1	/	.	/
CCCCC(=O)Nc1ccc(NC(=O)C2CC2)cn1	.	.	.
COc1ccc(C(=O)Nc2ccc(Cl)c(-c3nc4ccccc4s3)c2)cc1[N+](=O)[O-]	/	65.0	/
CC(=O)Nc1ccc2c(c1)C1C=CCC1C(C(=O)O)N2 (centres undefined)	/	80.5	/
O=C(O)CCCCCN1C(=O)C(=O)/C(=C(/O)c2ccc(F)cc2)C1c1ccccc1F (centres undefined)	/	.	/
C=CCN1C(=O)/C(=C\c2ccc(-c3ccccc3[N+](=O)[O-])o2)C(=O)NC1=S	/	.	/
Cc1ccc(C)n1-c1ccc(OCC(=O)O)cc1	/	104.0	/
SMILES	TNAP act mid DEA	HePTP inh	AP ELISA ortho
Cn1c(=O)[nH]c(=O)c2c1nc(Br)n2CC(O)c1ccccc1 (centres undefined)	.	.	42
CN(C)C(=O)/C(=C\c1cccc(Br)c1)NC(=O)c1ccccc1	/	.	/
Cc1c(-c2ccc(F)cc2)[n+](=O)c2c(n1[O-])CCC2	/	104.2	/
CC(C)(C)c1ccc(CSc2nc3ccccc3c(=O)[nH]2)cc1	/	68.6	/
O=[N+]([O-])c1cc([N+](=O)[O-])c2oc(-c3ccccc3)c(Br)c2c1O	/	104	/
COc1ccc(C(N)=O)cc1NC(=O)c1ccccc1C	/	.	/
CC(C)OC(=O)COc1ccc2c3c(c(=O)oc2c1)CCC3	/	.	/
O=C(c1cc2n(n1)C(C(F)(F)F)CC(c1cccs1)N2)N1CCCC1 (centres undefined)	/	.	/
Cc1cc([N+](=O)[O-])ccc1-c1ccc(C(=O)Nc2ccc(N3CCOCC3)cc2)o1	/	.	/
CCOc1cccc(-c2cc(C(=O)N3CC(C)CC(C)C3)c3ccccc3n2)c1 (centres undefined)	/	.	/
Cc1oc(-c2ccccc2F)nc1CS(=O)CC(=O)NCc1ccc2c(c1)OCO2 (centres undefined)	.	.	.
Cc1ccc(S(=O)(=O)N/N=C/c2ccccc2OS(=O)(=O)c2ccc([N+](=O)[O-])cc2)cc1	/	.	/
O=C1CC2c3ccccc3C1C1C(=O)N(CC34CC5CC(CC(C5)C3)C4)C(=O)C21 (centres undefined)	/	.	/
CCOC(=O)c1c(C)[nH]c(N=Nc2cccc(OC)c2)c1C	/	103.3	/
Cc1nnc(N/N=C/c2cccc(F)c2)[nH]c1=O	/	.	/
CC(=O)c1ccc(N(C(C)=O)C2=C(NCCO)C(=O)c3ccccc3C2=O)cc1	/	.	/
CC1=NN(c2ccc(C)cc2)C(=O)/C1=C/c1ccc(-c2cccc(C(=O)O)c2)o1	/	.	/
O=C(Nc1ccccc1C(=O)O)c1ccc2c(c1)C(=O)N(C1CCCCC1)C2=O	/	100.8	/
CC(=O)c1cccc(-c2ccc(/C=C3\C(=O)NC(=O)C(C#N)=C3C)o2)c1	/	71.6	/
CCOc1ccccc1/C=C1/C(=O)NN(c2ccc(I)cc2)C1=O	/	.	/
O=C(O)CSc1ccc(C(F)(F)F)cc1	/	.	/
CCOc1ccc2nc(SCC(=O)OC)[nH]c2c1	/	.	/
O=C(O)C1C2C=CC(O2)C1C(=O)NCCc1ccccc1 (centres undefined)	/	.	/
CC(C)c1cc(NS(=O)(=O)c2ccccc2[N+](=O)[O-])cc(C(C)C)c1O	/	.	/
CCOC(=O)/C(C#N)=C1/C=CN(C)C(C)=N1	.	.	33.2

Compound activity: PubChem, several laboratories
